Measurements: ChEMBL document CHEMBL3734686, “Synthesis, Photophysical Properties, and Biological Evaluation of trans-Bisthioglycosylated Tetrakis(fluorophenyl)chlorin for Photodynamic Therapy” (J Med Chem, 2015)
Active and inactive are the calls of the source.

Key:
Kidney [1] = test: Drug uptake in BALB/c mouse kidney implanted with mouse 4T1 cells assessed per gram of tissue at 0.18 mg/kg, ip after 72 hrs by HPLC-based fluorescence analysis; type: ADME, organism-based; details: in vivo
How it was run: (§1)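 Female BALB/c mice bearing 4T1 thigh tumours received an i.p. dose in ethanol/PEG400/H2O (2/3/5) with 0.1% DMSO, or in saline, and were kept dark until killed. Tissues were weighed (100 mg), homogenised in CH3OH/DMSO/H2O (32/8/1) and centrifuged twice at 2300×g at 4°C. Supernatants were analysed by HPLC with fluorescence detection (λex 404/λem 654 nm or λex 400/λem 666 nm). n = 3 per time point.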

Spleen [2] = test: Drug uptake in BALB/c mouse spleen implanted with mouse 4T1 cells assessed per gram of tissue at 0.18 mg/kg, ip after 72 hrs by HPLC-based fluorescence analysis; type: ADME, organism-based; details: in vivo
How it was run: (§2)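 Female BALB/c mice with 4T1 cells (1 × 10^6 in HBSS) implanted in left rear thigh; single i.p. dose, 7 in ethanol/PEG400/H2O (2/3/5) with 0.1% DMSO, mono-L-aspartyl chlorin e6 in saline; kept dark until sacrifice. Tissues washed, frozen, homogenized in CH3OH/DMSO/H2O (32/8/1), centrifuged 2300×g; supernatant analysed by HPLC with fluorescence detection; three animals per time point.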

Urinary bladder = test: Drug uptake in BALB/c mouse bladder implanted with mouse 4T1 cells assessed per gram of tissue at 0.18 mg/kg, ip after 72 hrs by HPLC-based fluorescence analysis; type: ADME, organism-based; details: in vivo; how it was run: as §1
4T1 [3] = test: Induction of necrosis in mouse 4T1 cells implanted in BALB/c mouse at 5 mg/kg, ip irradiated at 48 J/cm2 measured at 1 day post PDT by […]-based fluorescence microscopic analysis; type: functional, organism-based; details: 0.18 mg/kg, in the assay text read “0.18 mg/kg” for “5 mg/kg”
How it was run: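 Skin-plus-tumor slides from 4T1-bearing mice 1 day after PDT; proteinase K treatment, then dual apoptosis/necrosis detection reagent at room temperature in dark, washed in PBS, examined by fluorescence microscopy.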

[4] = Induction of reactive oxygen generation assessed as quantum yield of hydrogen peroxide generation in O2 saturated PBS containing 1% DMSO under photoirradiation by spectrometry relative to control hematoporphyrin; type: physicochemical; details: buffer
How it was run: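 Photosensitizer (1.00 µM) with HPF (2.00 µM) in PBS containing 1% DMSO, oxygenated 1 min, irradiated with 100-W halogen lamp through λ>500 nm cutoff filter at 37°C; hematoporphyrin as reference.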

[5] = Photocytotoxicity against rat RGK1 cells assessed as cell survival preincubated for 24 hrs followed by irradiation at 16 J/cm2 measured at 24 hrs by WST-8 assay; type: functional, cell-based; details: RGK1, light or radiation study
How it was run: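 Cells (5 × 10^3/well) in DMEM with 10% FCS, 24 h at 37°C, 5% CO2; photosensitizer 1–50000 nM (1% DMSO final) for 24 h, washed, fresh medium. Irradiated with 100-W halogen lamp through λ>500 nm or λ>600 nm cutoff filter to 16 J·cm−2; WST-8 absorbance at 450 nm 24 h later, survival normalized to no-drug wells.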

Plasma = test: Drug uptake in BALB/c mouse plasma implanted with mouse 4T1 cells at 0.045 mg/kg, ip after 1 to 24 hrs by HPLC analysis; type: ADME, organism-based; details: in vivo
Heart [6] = test: Drug uptake in BALB/c mouse heart implanted with mouse 4T1 cells assessed per gram of tissue at 0.18 mg/kg, ip after 6 hrs by HPLC-based fluorescence analysis; type: ADME, organism-based; details: in vivo; how it was run: as §1
Stomach = test: Drug uptake in BALB/c mouse stomach implanted with mouse 4T1 cells assessed per gram of tissue at 0.18 mg/kg, ip after 6 hrs by HPLC-based fluorescence analysis; type: ADME, organism-based; details: in vivo; how it was run: as §2
[7] = Drug uptake in BALB/c mouse small intestine implanted with mouse 4T1 cells assessed per gram of tissue at 0.18 mg/kg, ip after 6 hrs by HPLC-based fluorescence analysis; type: ADME, organism-based; details: in vivo; how it was run: as §2
Kidney [8] = test: Drug uptake in BALB/c mouse kidney implanted with mouse 4T1 cells assessed per gram of tissue at 0.18 mg/kg, ip after 6 hrs by HPLC-based fluorescence analysis; type: ADME, organism-based; details: in vivo; how it was run: as §1
Spleen [9] = test: Drug uptake in BALB/c mouse spleen implanted with mouse 4T1 cells assessed per gram of tissue at 0.18 mg/kg, ip after 6 hrs by HPLC-based fluorescence analysis; type: ADME, organism-based; details: in vivo; how it was run: as §2
Zone of skin [10] = test: Drug uptake in BALB/c mouse skin implanted with mouse 4T1 cells assessed per gram of tissue at 0.18 mg/kg, ip after 6 hrs by HPLC-based fluorescence analysis; type: ADME, organism-based; details: in vivo; how it was run: as §2
4T1 [11] = test: Drug uptake in mouse 4T1 cells implanted in BALB/c mouse assessed per gram of tissue at 0.18 mg/kg, ip after 6 hrs by HPLC-based fluorescence analysis; type: ADME, organism-based; details: in vivo; how it was run: as §2
[12] = Drug uptake in BALB/c mouse small intestine implanted with mouse 4T1 cells assessed per gram of tissue at 0.18 mg/kg, ip after 12 hrs by HPLC-based fluorescence analysis; type: ADME, organism-based; details: in vivo; how it was run: as §2
4T1 [13] = test: Drug uptake in mouse 4T1 cells implanted in BALB/c mouse assessed per gram of tissue at 0.18 mg/kg, ip after 12 hrs by HPLC-based fluorescence analysis; type: ADME, organism-based; details: in vivo; how it was run: as §2
Lung [14] = test: Drug uptake in BALB/c mouse lung implanted with mouse 4T1 cells assessed per gram of tissue at 0.18 mg/kg, ip after 24 hrs by HPLC-based fluorescence analysis; type: ADME, organism-based; details: in vivo; how it was run: as §1
[15] = Drug uptake in BALB/c mouse small intestine implanted with mouse 4T1 cells assessed per gram of tissue at 0.18 mg/kg, ip after 24 hrs by HPLC-based fluorescence analysis; type: ADME, organism-based; details: in vivo; how it was run: as §2
Muscle tissue = test: Drug uptake in BALB/c mouse muscle implanted with mouse 4T1 cells assessed per gram of tissue at 0.18 mg/kg, ip after 24 hrs by HPLC-based fluorescence analysis; type: ADME, organism-based; details: in vivo; how it was run: as §1
Zone of skin [16] = test: Drug uptake in BALB/c mouse skin implanted with mouse 4T1 cells assessed per gram of tissue at 0.18 mg/kg, ip after 24 hrs by HPLC-based fluorescence analysis; type: ADME, organism-based; details: in vivo; how it was run: as §2
4T1 [17] = test: Drug uptake in mouse 4T1 cells implanted in BALB/c mouse assessed per gram of tissue at 0.18 mg/kg, ip after 24 hrs by HPLC-based fluorescence analysis; type: ADME, organism-based; details: in vivo; how it was run: as §2
[18] = Drug uptake in BALB/c mouse small intestine implanted with mouse 4T1 cells assessed per gram of tissue at 0.18 mg/kg, ip after 48 hrs by HPLC-based fluorescence analysis; type: ADME, organism-based; details: in vivo; how it was run: as §2
[19] = Drug uptake in BALB/c mouse large intestine implanted with mouse 4T1 cells assessed per gram of tissue at 0.18 mg/kg, ip after 48 hrs by HPLC-based fluorescence analysis; type: ADME, organism-based; details: in vivo; how it was run: as §1
Kidney [20] = test: Drug uptake in BALB/c mouse kidney implanted with mouse 4T1 cells assessed per gram of tissue at 0.18 mg/kg, ip after 48 hrs by HPLC-based fluorescence analysis; type: ADME, organism-based; details: in vivo; how it was run: as §1
Lung [21] = test: Drug uptake in BALB/c mouse lung implanted with mouse 4T1 cells assessed per gram of tissue at 0.18 mg/kg, ip after 72 hrs by HPLC-based fluorescence analysis; type: ADME, organism-based; details: in vivo; how it was run: as §1
Heart [22] = test: Drug uptake in BALB/c mouse heart implanted with mouse 4T1 cells assessed per gram of tissue at 0.18 mg/kg, ip after 72 hrs by HPLC-based fluorescence analysis; type: ADME, organism-based; details: in vivo; how it was run: as §1
[23] = Ratio of drug level in tumor to skin in BALB/c mouse implanted with mouse 4T1 cells ip after 24 hrs; details: in vivo

For `CN1CC2C3=N/C(=C(/c4c(F)c(F)c(S[C@@H]5O[C@H](CO)[C@@H](O)[C@H](O)[C@H]5O)c(F)c4F)C4=N/C(=C(/c5c(F)c(F)c(F)c(F)c5F)c5ccc([nH]5)/C(c5c(F)c(F)c(S[C@@H]6O[C@H](CO)[C@@H](O)[C@H](O)[C@H]6O)c(F)c5F)=C5/C=CC(=N5)C3c3c(F)c(F)c(F)c(F)c3F)C=C4)C2C1` (some centres not stated), which Drug uptake (Kidney [1]) is on record?
The Drug uptake was 13 ng.

What about the Drug uptake (Spleen [2]) of the same compound?
The Drug uptake was 8 ng.

And the Drug uptake (Urinary bladder)?
Its Drug uptake is 8 ng.

And the Activity (4T1 [3])?
The Activity was “Active”.

And the Ratio [4]?
The Ratio was 0.18.

What about the EC50 [5] of the same compound?
The EC50 was 1 nM.

And the Drug uptake (Plasma)?
The Drug uptake was “Active”.

And the Drug uptake (Heart [6])?
The Drug uptake was 24 ng/g.

What about the Drug uptake (Stomach) of the same compound?
Its Drug uptake is 48 ng/g.

And the Drug uptake [7]?
Its Drug uptake is 90 ng.

What about the Drug uptake (Kidney [8]) of the same compound?
Its Drug uptake is 38 ng.

What about the Drug uptake (Spleen [9]) of the same compound?
The Drug uptake was 90 ng/g.

And the Drug uptake (Zone of skin [10])?
Its Drug uptake is 5 ng.

And the Drug uptake (4T1 [11])?
The Drug uptake was 5 ng.

What about the Drug uptake [12] of the same compound?
The Drug uptake was 80 ng.

And the Drug uptake (4T1 [13])?
Its Drug uptake is 4 ng/g.

What about the Drug uptake (Lung [14]) of the same compound?
Its Drug uptake is 29 ng/g.

And the Drug uptake [15]?
Its Drug uptake is 39 ng/g.

What about the Drug uptake (Muscle tissue) of the same compound?
Its Drug uptake is 1.2 ng.

And the Drug uptake (Zone of skin [16])?
The Drug uptake was 0 ng.

What about the Drug uptake (4T1 [17]) of the same compound?
The Drug uptake was 3 ng.

And the Drug uptake [18]?
The Drug uptake was 9.5 ng/g.

And the Drug uptake [19]?
The Drug uptake was 17 ng/g.

What about the Drug uptake (Kidney [20]) of the same compound?
Its Drug uptake is 5 ng.

And the Drug uptake (Lung [21])?
The Drug uptake was 7 ng/g.

What about the Drug uptake (Heart [22]) of the same compound?
The Drug uptake was 3.3 ng.

And the Ratio [23]?
Its Ratio is 60.
